Experimental data taken from PubChem BioAssay AID651647 (Sanford-Burnham Center for Chemical Genomics, 2012).
The campaign covered roughly 360,000 compounds. About 220 (0.061%) were called active. The list comes from a sample in which actives are over-represented; it also holds similar structures and randomly drawn compounds. A number with no mark means an inactive call.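 How the source made its calls: active means GFP/RFP ratio change of at least 30% with cell ATP level not reduced by more than half and red fluorescence within 50% of control; inactive means the rest, inconclusive results apart.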

Biological target: Matrix metalloproteinase-14 (Homo sapiens) (UniProt P50281)
Assay: MT1-MMP activation inhibitors, cellular reporter – HT1080 RFP-PRO-GFP cells, GFP/RFP fluorescence, primary screen (AID 651647)
Conditions: overnight, at 20 µM, hits give high values, percent of plate control window, DMSO zero
Method in brief: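 Test system: HT1080 cells expressing an RFP-PRO-GFP fluorescent reporter construct / Compound dosing: single-point 20 µM compound, 1% DMSO / Schedule: cells overnight before dosing, compound overnight, 37 °C, 5% CO2 / Evaluation: GFP/RFP fluorescence ratio / Control set: DMSO and RFP-L50D-GFP cell wells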

**Q.** With O=[N+]([O-])c1cc(S(=O)(=O)N2CCCC2)ccc1NN=C1CCCC1 as the compound, how does the GFP/RFP ratio change read?
**A.** 0.0654%

**Q.** Which GFP/RFP ratio change does the source give for COc1cc(C(=S)NCc2ccccc2)cc(Br)c1O here?
**A.** 4.38%

**Q.** With CCCCCc1ccc(-c2ccc(C(=O)O)cc2)nc1 as the compound, how does the GFP/RFP ratio change read?
**A.** 0.418%

**Q.** For Cc1cc(OCc2ccc(C(=O)Nc3ccc(C(=O)O)cc3)o2)ccc1Cl, which GFP/RFP ratio change is on record?
**A.** 1.24%

**Q.** For CN(C(=O)c1cccc(NC(=O)C2CCN(C(=O)OC(C)(C)C)CC2)c1)C1CCC1, which GFP/RFP ratio change is on record?
**A.** 6.42%

**Q.** With CC(C)(C)OC(=O)N1CCN(C(=O)c2[nH]c(C(F)(F)F)nc2-c2ccccc2)CC1 as the compound, how does the GFP/RFP ratio change read?
**A.** 3.61%

**Q.** CCC(C(=O)NCc1ccc(OC)cc1)n1nc(C)n2c(cc3occc32)c1=O (stereo not given) was tested. Which GFP/RFP ratio change did it give?
**A.** -2.32%

**Q.** Which GFP/RFP ratio change does the source give for CCOC(=O)c1cc(-c2sc(NC(=O)c3ccccc3)nc2C)n(Cc2ccccc2)n1 here?
**A.** -13.8%

**Q.** Cc1cc(OC(=O)c2ccc(Cl)cc2)cc(=O)n1C was tested. Which GFP/RFP ratio change did it give?
**A.** 0.208%

**Q.** Which GFP/RFP ratio change does the source give for Cc1cccc(C)c1NC(=O)C1(C)c2cccc[n+]2CC(=O)N1Cc1cccs1 (stereo not given) here?
**A.** -3.13%

**Q.** How did the GFP/RFP ratio change turn out when Cc1cn(C2CC(O)C(CO)O2)c(=O)n(CCCc2ccccc2)c1=O (stereo not given) was run?
**A.** 5.06%

**Q.** Which GFP/RFP ratio change does the source give for CC(C)C(NC(=O)c1cccc(S(=O)(=O)N2CCOCC2)c1)C(=O)NCCc1ccccn1 (stereo not given) here?
**A.** -6.01%

**Q.** Which GFP/RFP ratio change does the source give for O=C(c1ccc(F)c(S(=O)(=O)N2CCOCC2)c1)N(CCc1ccccc1)Cc1ccccc1 here?
**A.** -8.33%

**Q.** For O=C(COC(=O)COc1ccccc1F)Nc1cccc(S(=O)(=O)N2CCCCC2)c1, which GFP/RFP ratio change is on record?
**A.** 4.15%

**Q.** With Cc1ccc(CNC(=O)CC2Sc3ccccc3NC2=O)cc1 (stereo not given) as the compound, how does the GFP/RFP ratio change read?
**A.** 0.784%

**Q.** Nc1nc(SCc2cccc(Br)c2)n[nH]1 was tested. Which GFP/RFP ratio change did it give?
**A.** 6.02%

**Q.** With CC1(C)OC(=O)C2=C(C[C@@H](C3CCCCC3)O[C@@H]2c2ccc(Cl)cc2)O1 as the compound, how does the GFP/RFP ratio change read?
**A.** -0.857%

**Q.** Which GFP/RFP ratio change does the source give for CC1(C)N=C(c2ccccn2)C(C)(C)N1O here?
**A.** -4.4%

**Q.** O=S1(=O)CCOC[C@H](Cc2ccccc2)N1Cc1ccccc1Br was tested. Which GFP/RFP ratio change did it give?
**A.** -1.83%

**Q.** For O=C(CP(=O)(c1ccccc1)c1ccccc1)N1CCOCC1, which GFP/RFP ratio change is on record?
**A.** 1.97%

**Q.** How did the GFP/RFP ratio change turn out when O=C(c1cccc(Cl)c1)N1CCN(Cc2ccccc2)CC1 was run?
**A.** 30.7% (active)

**Q.** With COC(=O)c1ccccc1Oc1c(F)c(F)nc(N2CCOCC2)c1F as the compound, how does the GFP/RFP ratio change read?
**A.** 2.7%

**Q.** Which GFP/RFP ratio change does the source give for COc1ccc(-c2cc(NC(C)=O)c3ncc(-c4cc(OC)c(OC)c(OC)c4)n3c2)cn1 here?
**A.** -4.94%

**Q.** With Cn1c(=S)sc2ccc3ccccc3c21 as the compound, how does the GFP/RFP ratio change read?
**A.** 2.62%

**Q.** O=C(NC1CCCC1)C(c1ccc(Cl)cc1)N(C(=O)c1csnn1)C1CC1 (stereo not given) was tested. Which GFP/RFP ratio change did it give?
**A.** -4.04%
